Measured values reported in ChEMBL document CHEMBL1124865, “Synthesis and biological evaluation of a series of parenteral 3'-quaternary ammonium cephalosporins” (J Med Chem, 1990).
≈ marks a conversion by molar mass, not a printed value.

Assays:
Type in all cases: functional
[1] = test system: Staphylococcus aureus; assay: In vitro relative hydrolysis rate against Staphylococcus aureus
How it was run: (§1)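 Spectrophotometric hydrolysis at 265 nm, substrate exposed to partially purified cell-free β-lactamase preparations; rate expressed as percentage of the cephaloridine rate.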

[2] = test system: Staphylococcus aureus; assay: In vivo efficacy against Staphylococcus aureus infected mice treated at 1 hr and 5 hr post infection
[3] = test system: Streptococcus pyogenes; assay: Antibacterial activity against Streptococcus pyogenes
[4] = test system: Escherichia coli; assay: In vivo efficacy against Escherichia coli infected mice treated at 1 hr and 5 hr post infection
[5] = test system: Pseudomonas aeruginosa; assay: In vivo efficacy against Pseudomonas aeruginosa infections in mice
[6] = test system: Escherichia coli; assay: Antibacterial activity against Escherichia coli TEM
[7] = test system: Klebsiella pneumoniae; assay: Antibacterial activity against Klebsiella pneumoniae X26; settings: Klebsiella pneumoniae; read-out: MIC
[8] = test system: Pseudomonas aeruginosa; assay: In vivo efficacy against Pseudomonas aeruginosa infected mice treated at 1 hr and 5 hr post infection
[9] = test system: Serratia marcescens; assay: Antibacterial activity against Serratia marcescens SE3
[10] = test system: Escherichia coli; assay: Antibacterial activity against Escherichia coli EC14; settings: Escherichia coli; read-out: MIC
[11] = test system: Pseudomonas aeruginosa; assay: In vitro relative hydrolysis rate against Pseudomonas Id; how it was run: as §1
[12] = test system: Enterobacter cloacae; assay: In vitro relative hydrolysis rate against Enterobacter Ia; how it was run: as §1
[13] = test system: Staphylococcus aureus; assay: Antibacterial activity against penicillin G resistance Staphylococcus aureus
[14] = test system: Klebsiella pneumoniae; assay: In vitro relative hydrolysis rate against Klebsiella IV; how it was run: as §1
[15] = test system: Pseudomonas aeruginosa; assay: Antibacterial activity against Pseudomonas aeruginosa PS18
[16] = test system: Staphylococcus aureus; assay: Antibacterial activity against penicillin G susceptible Staphylococcus aureus
[17] = test system: Staphylococcus aureus; assay: In vivo efficacy against Staphylococcus aureus infections in mice
[18] = test system: Enterobacter cloacae; assay: Antibacterial activity against Enterobacter cloacae 265A
[19] = test system: Streptococcus pneumoniae; assay: Antibacterial activity against Streptococcus pneumoniae
[20] = test system: Enterococcus faecium; assay: Antibacterial activity against Enterococcus faecium; settings: Enterococcus faecium; read-out: MIC
[21] = test system: Klebsiella pneumoniae; assay: microbe, parasite or virus in culture
[22] = test system: Pseudomonas aeruginosa; assay: Antibacterial activity against Pseudomonas aeruginosa X528
[23] = test system: Escherichia coli; assay: In vitro relative hydrolysis rate against Escherichia coli IIIa; how it was run: as §1
[24] = test system: Escherichia coli; assay: In vivo efficacy against Escherichia coli infections in mice; settings: Escherichia coli; read-out: MIC
[25] = test system: Enterobacter cloacae; assay: Antibacterial activity against Enterobacter cloacae EB5
[26] = Staphylococcus aureus, read-out: ED50
[27] = Streptococcus pyogenes, read-out: MIC
[28] = Escherichia coli, read-out: ED50
[29] = Pseudomonas aeruginosa, read-out: MIC
[30] = Escherichia coli, read-out: MIC
[31] = Pseudomonas aeruginosa, read-out: ED50
[32] = Serratia marcescens, read-out: MIC
[33] = Staphylococcus aureus, read-out: MIC
[34] = Enterobacter cloacae, read-out: MIC
[35] = Streptococcus pneumoniae, read-out: MIC
[36] = Klebsiella pneumoniae, read-out: MIC

CO/N=C(\C(=O)N[C@@H]1C(=O)N2C(C(=O)[O-])=C(C[n+]3cccc4sccc43)CS[C@H]12)c1csc(N)n1
Hydrolysis rate [1]: 6.2 | ED50 [2, 26]: 0.6 mg/kg | MIC [3, 27]: 0.015 µg/mL (≈ 0.0283 µM) | ED50 [4, 28]: 0.04 mg/kg | MIC [5, 29]: 2 µg/mL (≈ 3.77 µM) | MIC [6, 30]: 0.06 µg/mL (≈ 0.113 µM) | MIC [7]: 0.03 µg/mL (≈ 0.0565 µM) | ED50 [8, 31]: 9.3 mg/kg | MIC [9, 32]: 0.125 µg/mL (≈ 0.236 µM) | MIC [10]: 0.06 µg/mL (≈ 0.113 µM) | Hydrolysis rate [11]: 0.2 | Hydrolysis rate [12]: 0.2 | MIC [13, 33]: 4 µg/mL (≈ 7.54 µM) | Hydrolysis rate [14]: 0.7 | MIC [15, 29]: 4 µg/mL (≈ 7.54 µM) | MIC [16, 33]: 0.5 µg/mL (≈ 0.942 µM) | MIC [17, 33]: 1 µg/mL (≈ 1.88 µM) | MIC [18, 34]: 4 µg/mL (≈ 7.54 µM) | MIC [19, 35]: 0.03 µg/mL (≈ 0.0565 µM) | MIC [20]: 128 µg/mL (≈ 241 µM) | MIC [21, 36]: 1 µg/mL (≈ 1.88 µM) | MIC [22, 29]: 2 µg/mL (≈ 3.77 µM) | Hydrolysis rate [23]: 0.2 | MIC [24]: 0.03 µg/mL (≈ 0.0565 µM) | MIC [25, 34]: 0.25 µg/mL (≈ 0.471 µM)

CO/N=C(\C(=O)N[C@@H]1C(=O)N2C(C(=O)[O-])=C(C[n+]3ccc(CC(=O)NO)cc3)CS[C@H]12)c1csc(N)n1 (stereo in doubt; 9)
Hydrolysis rate [1]: 6.9 | ED50 [2]: 1 mg/kg | MIC [3]: 0.03 µg/mL (≈ 0.0548 µM) | ED50 [4]: <0.3 mg/kg | MIC [5]: 16 µg/mL (≈ 29.2 µM) | MIC [6]: 0.03 µg/mL (≈ 0.0548 µM) | MIC [7]: 0.03 µg/mL (≈ 0.0548 µM) | ED50 [8]: 39 mg/kg | MIC [9]: 0.125 µg/mL (≈ 0.228 µM) | MIC [10]: 0.03 µg/mL (≈ 0.0548 µM) | Hydrolysis rate [11]: 0.1 | Hydrolysis rate [12]: 0.2 | MIC [13]: 4 µg/mL (≈ 7.3 µM) | Hydrolysis rate [14]: 1.2 | MIC [15]: 4 µg/mL (≈ 7.3 µM) | MIC [16]: 2 µg/mL (≈ 3.65 µM) | MIC [17]: 1 µg/mL (≈ 1.83 µM) | MIC [18]: 32 µg/mL (≈ 58.4 µM) | MIC [19]: 0.03 µg/mL (≈ 0.0548 µM) | MIC [20]: 128 µg/mL (≈ 234 µM) | MIC [21]: 4 µg/mL (≈ 7.3 µM) | MIC [22]: 8 µg/mL (≈ 14.6 µM) | Hydrolysis rate [23]: 0.1 | MIC [24]: 0.03 µg/mL (≈ 0.0548 µM) | MIC [25]: 0.25 µg/mL (≈ 0.457 µM)

CO/N=C(\C(=O)N[C@@H]1C(=O)N2C(C(=O)[O-])=C(C[n+]3ccc4ccccc4c3)CS[C@H]12)c1csc(N)n1
Hydrolysis rate [1]: 9.3 | ED50 [2, 26]: 0.4 mg/kg | MIC [3, 27]: < 0.008 µg/mL | ED50 [4, 28]: 0.04 mg/kg | MIC [5, 29]: 8 µg/mL (≈ 15.3 µM) | MIC [6, 30]: 0.03 µg/mL (≈ 0.0572 µM) | MIC [7]: 0.015 µg/mL (≈ 0.0286 µM) | ED50 [8, 31]: 9 mg/kg | MIC [9, 32]: 0.06 µg/mL (≈ 0.114 µM) | MIC [10]: 0.015 µg/mL (≈ 0.0286 µM) | Hydrolysis rate [11]: 0.1 | Hydrolysis rate [12]: 0.3 | MIC [13, 33]: 1 µg/mL (≈ 1.91 µM) | Hydrolysis rate [14]: 2.8 | MIC [15, 29]: 4 µg/mL (≈ 7.63 µM) | MIC [16, 33]: 1 µg/mL (≈ 1.91 µM) | MIC [17, 33]: 1 µg/mL (≈ 1.91 µM) | MIC [18, 34]: 8 µg/mL (≈ 15.3 µM) | MIC [19, 35]: 0.015 µg/mL (≈ 0.0286 µM) | MIC [20]: 128 µg/mL (≈ 244 µM) | MIC [21, 36]: 2 µg/mL (≈ 3.81 µM) | MIC [22, 29]: 2 µg/mL (≈ 3.81 µM) | Hydrolysis rate [23]: 0.2 | MIC [24]: 0.015 µg/mL (≈ 0.0286 µM) | MIC [25, 34]: 0.06 µg/mL (≈ 0.114 µM)

CO/N=C(\C(=O)N[C@@H]1C(=O)N2C(C(=O)[O-])=C(C[n+]3ccc4ccsc4c3)CS[C@H]12)c1csc(N)n1
Hydrolysis rate [1]: 7.1 | ED50 [2, 26]: 0.4 mg/kg | MIC [3, 27]: < 0.008 µg/mL | ED50 [4, 28]: 0.02 mg/kg | MIC [5, 29]: 4 µg/mL (≈ 7.54 µM) | MIC [6, 30]: 0.03 µg/mL (≈ 0.0565 µM) | MIC [7]: 0.015 µg/mL (≈ 0.0283 µM) | ED50 [8, 31]: 9.5 mg/kg | MIC [9, 32]: 0.03 µg/mL (≈ 0.0565 µM) | MIC [10]: 0.015 µg/mL (≈ 0.0283 µM) | Hydrolysis rate [11]: 0.4 | Hydrolysis rate [12]: 0.7 | MIC [13, 33]: 4 µg/mL (≈ 7.54 µM) | Hydrolysis rate [14]: 6.9 | MIC [15, 29]: 4 µg/mL (≈ 7.54 µM) | MIC [16, 33]: 1 µg/mL (≈ 1.88 µM) | MIC [17, 33]: 1 µg/mL (≈ 1.88 µM) | MIC [18, 34]: 8 µg/mL (≈ 15.1 µM) | MIC [19, 35]: < 0.008 µg/mL | MIC [20]: > 128 µg/mL | MIC [21, 36]: 4 µg/mL (≈ 7.54 µM) | MIC [22, 29]: 2 µg/mL (≈ 3.77 µM) | Hydrolysis rate [23]: 0.2 | MIC [24]: < 0.008 µg/mL | MIC [25, 34]: 0.06 µg/mL (≈ 0.113 µM)
